From PubChem BioAssay come the findings set out here.

The list shows a part of the results. Values without a mark were called inactive. Activity calls are given as the source filed them.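 The calls were made as follows, unless noted: active = mean percent inhibition of the KCNQ2 thallium signal more than 5 SD above the buffer-only control wells; inactive = the rest.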

In experiment [1] the target is Potassium voltage-gated channel subfamily KQT member 1 (Homo sapiens) (UniProt P51787). Nature of the experiment: KCNQ1 potassium channel inhibitors, confirmation, cell-based, Tl flux, duplicate (AID 588353;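 active = primary screen active, with duplicate mean exceeding buffer control mean plus 3 SD of buffer wells, cut at about 28% in these data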;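 also: 0% = buffer control ratio and 100% = XE991 inhibitor control ratio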). The following applies: KCNQ1 cell line, FluxOR thallium flux fluorescence, at 10 µM, active compounds read high. A digest of the protocol:
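System: stable KCNQ1-expressing CHO cell line; Reagent: Tl2SO4 plus K2SO4 stimulus, each 12.5 mM in 5x stock; Schedule: dye loading 90 min, compound 20 min, both room temperature; Measured by: thallium-sensitive FluxOR dye fluorescence; Read-out basis: percent inhibition of fluorescence change ratio, scaled buffer to XE991; Control set: buffer and XE991; Replication: duplicate.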

Experiment [2] can be described thus: thallium flux effects in parental CHO cells, counter-screen for KCNQ1 inhibitor project, cell-based, Tl flux (AID 588366;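 active = mean of duplicate thallium-flux fluorescence ratios in parental host cells more than 5 SD below the buffer control mean, cut at about 0.38 in these data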;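 also: ratio is peak minus minimum fluorescence divided by baseline fluorescence; actives read low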). The following applies: parental CHO-K1, FluxOR thallium flux fluorescence ratio; at 10 µM; active compounds read low; zero means no signal rise above baseline. The essentials:
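Assay system: CHO-K1 parental line without KCNQ1 | Reagent: K+/Tl+ depolarizing stimulus | Incubation: 90 min dye load, 20 min compound, room temperature | Technique: Kinetic FluxOR thallium-flux fluorescence, 10 s baseline plus 110 s | Evaluation: Peak-to-trough fluorescence change relative to baseline, duplicate mean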

Experiment [3] has as its target Potassium voltage-gated channel subfamily KQT member 2 (Rattus norvegicus) (UniProt O88943). Nature of the experiment: KCNQ2 channel inhibition, selectivity assay for KCNQ1 inhibitor project, cell-based (AID 651746).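 As to inhibition: 0% = buffer control wells and 100% = XE-991 inhibitor control.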 As to conditions: KCNQ2 cells, FluxOR thallium flux fluorescence, at 10 µM; active compounds read high.
Experiment [4] has as its target Potassium voltage-gated channel subfamily E member 1 (Homo sapiens) + Potassium voltage-gated channel subfamily KQT member 1 (Homo sapiens) (UniProt P15382+P51787). Nature of the experiment: KCNQ1/KCNE1 channel inhibition, selectivity assay for KCNQ1 inhibitor project, CHO-K1 cells, thallium flux, FluxOR (AID 652147;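 active = mean percent inhibition of duplicate wells above the buffer-only control mean plus 3 SD of those controls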;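 as to inhibition: 0% = buffer only wells and 100% = XE-991 inhibitor control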). The following applies: FluxOR thallium flux fluorescence, at 10 µM; active compounds read high. The essentials: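 Probe or stimulus: depolarizing thallium/potassium stimulus, 5x stock with 12.5 mM Tl2SO4 and K2SO4. System: KCNQ1/KCNE1 potassium channel-expressing cells, plated overnight. Timing: dye 90 min and compound 20 min at room temperature. Signal: kinetic FluxOR thallium-sensitive fluorescence, 1 Hz sampling, 150 s post-stimulus.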

Experiment [5] concerns the target Potassium voltage-gated channel subfamily KQT member 1 (Homo sapiens) (UniProt P51787). Nature of the experiment: KCNQ1 channel inhibitors, confirmation, orthogonal assay, cell-based, automated electrophysiology (AID 624120;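 active = KCNQ1 current drop exceeding 3 SD of negative control wells, seen in both duplicate runs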). The following applies: KCNQ1-CHO cells, automated patch clamp current; at 10 µM. A digest of the protocol:
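System: KCNQ1-expressing CHO cells; Medium: external buffer at pH 7.4; Probe or stimulus: 2,000 ms voltage steps to +40 mV from -80 mV; Compound: 10 µM final, single dose; Technique: automated perforated-patch voltage clamp using amphotericin B; Measure: percent change in steady-state +40 mV current, post- versus pre-compound; Benchmarks: negative controls; Replication: duplicates.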

Chain of Potassium voltage-gated channel subfamily E member 1 (Homo sapiens) + Potassium voltage-gated channel subfamily KQT member 1 (Homo sapiens) (P51787 whole entry, looked up): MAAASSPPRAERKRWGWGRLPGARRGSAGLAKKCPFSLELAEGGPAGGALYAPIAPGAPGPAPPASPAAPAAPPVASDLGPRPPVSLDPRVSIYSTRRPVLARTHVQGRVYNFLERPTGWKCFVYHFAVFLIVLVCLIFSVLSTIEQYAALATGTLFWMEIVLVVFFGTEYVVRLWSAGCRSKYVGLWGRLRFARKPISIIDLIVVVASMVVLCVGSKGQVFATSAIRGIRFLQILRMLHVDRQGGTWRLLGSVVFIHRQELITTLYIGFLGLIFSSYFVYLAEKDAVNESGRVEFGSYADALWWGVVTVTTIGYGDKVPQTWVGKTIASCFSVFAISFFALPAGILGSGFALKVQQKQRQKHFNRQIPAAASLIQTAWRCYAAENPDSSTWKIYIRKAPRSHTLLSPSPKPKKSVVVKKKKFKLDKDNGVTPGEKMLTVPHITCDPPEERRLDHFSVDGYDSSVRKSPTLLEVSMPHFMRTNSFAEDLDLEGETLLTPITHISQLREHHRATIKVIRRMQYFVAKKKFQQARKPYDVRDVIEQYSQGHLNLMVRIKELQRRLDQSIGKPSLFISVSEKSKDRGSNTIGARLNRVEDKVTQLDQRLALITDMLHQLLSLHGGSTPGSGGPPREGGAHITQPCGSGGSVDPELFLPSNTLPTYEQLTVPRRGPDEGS
Chain of Potassium voltage-gated channel subfamily KQT member 2 (Rattus norvegicus) (O88943 whole entry, looked up): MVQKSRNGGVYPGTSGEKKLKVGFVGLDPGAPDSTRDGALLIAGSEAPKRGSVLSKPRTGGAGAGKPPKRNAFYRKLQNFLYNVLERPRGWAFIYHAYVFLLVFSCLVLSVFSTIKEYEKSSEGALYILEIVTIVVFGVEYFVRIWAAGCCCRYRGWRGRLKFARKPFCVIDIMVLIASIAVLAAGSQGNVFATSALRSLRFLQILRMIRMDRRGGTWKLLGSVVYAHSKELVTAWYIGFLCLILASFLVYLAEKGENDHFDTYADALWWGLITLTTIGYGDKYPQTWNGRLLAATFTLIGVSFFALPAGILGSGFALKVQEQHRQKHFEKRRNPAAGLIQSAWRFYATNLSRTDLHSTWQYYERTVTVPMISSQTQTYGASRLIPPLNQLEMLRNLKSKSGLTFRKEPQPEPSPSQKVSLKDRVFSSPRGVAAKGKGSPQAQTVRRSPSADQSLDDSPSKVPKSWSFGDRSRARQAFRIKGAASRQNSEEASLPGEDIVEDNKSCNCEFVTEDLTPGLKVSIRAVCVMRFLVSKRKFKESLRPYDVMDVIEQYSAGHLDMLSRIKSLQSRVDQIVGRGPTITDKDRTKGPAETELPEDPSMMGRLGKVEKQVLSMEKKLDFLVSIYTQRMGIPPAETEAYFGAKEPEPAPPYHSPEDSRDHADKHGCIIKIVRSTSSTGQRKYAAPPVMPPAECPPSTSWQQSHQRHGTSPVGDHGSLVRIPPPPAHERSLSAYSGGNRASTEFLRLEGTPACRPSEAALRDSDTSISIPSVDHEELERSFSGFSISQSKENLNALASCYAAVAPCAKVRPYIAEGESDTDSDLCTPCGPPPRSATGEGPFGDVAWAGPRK
Chain of Potassium voltage-gated channel subfamily KQT member 1 (Homo sapiens) (P51787 whole entry, looked up): as the sequence (P51787 whole entry, looked up) above

With `O=C1CCc2cc(S(=O)(=O)N3CCC(C(=O)NCc4ccccc4Cl)CC3)ccc2N1`, the inhibition in experiment [1] is 0% [the number is a placeholder, only the call stands]. The fluorescence ratio (Tl flux) in experiment [2] was 0.447. Moreover, the molecule was classed as inactive in experiment [3] and in experiment [4].

For `CCOc1ccc(CN2CCN(Cc3c[nH]c4ccccc34)CC2)cc1`, the inhibition in experiment [1] was 0% [the number is a placeholder, only the call stands]; in experiment [4] it was 40% (active). Also, in experiment [2], the fluorescence ratio (Tl flux) was 0.441. Further, the call in experiment [3] was inactive.

For the molecule `COC(=O)c1ccc(NC(=O)Nc2ccc(C)cc2)cc1`, the inhibition in experiment [1] is 62.5% (active). In addition, the fluorescence ratio (Tl flux) in experiment [2] was 0.504. Moreover, the call in experiment [3] and in experiment [4] was inactive.

On to `Cc1cc2nc3c(=O)n(Cc4ccccc4)c(=O)[nH]c3nc2cc1N`, for which the inhibition is 93% (active) in experiment [1] and 110% (active) in experiment [4]. Moreover, the fluorescence ratio (Tl flux) in experiment [2] is 0.332 (active). The molecule was called inactive in experiment [3].

`O=C(Nc1ccc(Cl)c(Cl)c1)N1CC=C(c2ccccc2)CC1`: the values for the inhibition in experiment [1], in experiment [3] and in experiment [4] were 122% (active), 110% (active) and 134% (active), respectively. For the same molecule, in experiment [2], the fluorescence ratio (Tl flux) is 0.411. Besides, the molecule was called inactive in experiment [5].

Take `CC1CCC2(CC1)NC(=O)N(CC(=O)c1cccn1C)C2=O` (stereo unspecified): the inhibition in experiment [1] is 31% (active). Also, the fluorescence ratio (Tl flux) in experiment [2] was 0.503. The call in experiment [3] and in experiment [4] was inactive.

Regarding `Cc1nc(Nc2ccc3c(c2)OCCO3)c2nnn(Cc3ccccc3Cl)c2n1`, the inhibition in experiment [1] was 83% (active); in experiment [3] it was 96% (active); in experiment [4], 102% (active). For the same molecule, in experiment [2], the fluorescence ratio (Tl flux) was 0.413.

Turning to `CCOC(=O)N1CCN(C(=O)C2CCN(c3ncnc4c3sc3cccc(F)c34)CC2)CC1`, the inhibition in experiment [1] was 109% (active); in experiment [3], 105% (active); in experiment [4] it was 90% (active). In addition, the fluorescence ratio (Tl flux) in experiment [2] is 0.427. Moreover, in experiment [5], the molecule was called active.

For `COc1ccc(-c2csc3ncnc(N4CCN(S(=O)(=O)c5cccc(F)c5)CC4)c23)cc1`, the inhibition in experiment [1] was 92.5% (active); in experiment [3], 77% (active); in experiment [4], 122% (active). Also, the fluorescence ratio (Tl flux) in experiment [2] was 0.403. In experiment [5], the call was inactive.

With `CCN(CC)CC(=O)Nc1sc2c(c1C(=O)c1ccccc1C)CCC2`, the figures for the inhibition in experiment [1], in experiment [3] and in experiment [4] were 104% (active), 89% (active) and 168% (active), respectively. The fluorescence ratio (Tl flux) in experiment [2] is 0.444. The molecule was classed as inactive in experiment [5].

`CCOC(=O)C1CCN(c2ncnc3c2oc2ccc(Br)cc23)CC1`: the values for the inhibition in experiment [1], in experiment [3] and in experiment [4] were 150% (active), 129% (active) and 193% (active), respectively. In addition, the fluorescence ratio (Tl flux) in experiment [2] is 0.39. In addition, in experiment [5], the molecule was called inactive.

On to `C=CCSc1nsc(NC(=O)Nc2cccc(C(C)=O)c2)n1`, for which the values for the inhibition in experiment [1], in experiment [3] and in experiment [4] were 100% (active), 74% (active) and 60% (active), respectively. Further, the fluorescence ratio (Tl flux) in experiment [2] was 0.489. Further, in experiment [5], the outcome was inactive.

In the case of `CN(c1cccc(NC(=O)Nc2ccc(Cl)cc2)c1)S(C)(=O)=O`, the inhibition in experiment [1] is 59.5% (active); in experiment [4], 42.5% (active). Also, the fluorescence ratio (Tl flux) in experiment [2] is 0.545. The outcome in experiment [3] was inactive.

Regarding `Cc1cccc(CSc2ccc(-c3cccs3)nn2)c1`, the inhibition was 78% (active) in experiment [1], 114% (active) in experiment [3] and 112% (active) in experiment [4]. Besides, the fluorescence ratio (Tl flux) in experiment [2] was 0.42.

With `Cc1cccc(Nc2ccccc2C(=O)NCc2ccco2)c1C`, the figures for the inhibition in experiment [1], in experiment [3] and in experiment [4] were 134% (active), 101% (active) and 198% (active), respectively. Further, in experiment [2], the fluorescence ratio (Tl flux) was 0.394. Moreover, the call in experiment [5] was inactive.

As for `Cc1cc(C)cc(N(CC(=O)N2CC=C(c3ccccc3)CC2)S(=O)(=O)c2c(C)noc2C)c1`, the inhibition in experiment [1] was 78% (active); in experiment [3], 111% (active); in experiment [4] it was 84% (active). The fluorescence ratio (Tl flux) in experiment [2] is 0.363 (active).

Regarding `CCOC(=O)c1cnc(SC)nc1Sc1ccc(Cl)cc1Cl`, the inhibition in experiment [1] was 97.5% (active); in experiment [3] it was 93% (active); in experiment [4], 111% (active). For the same molecule, the fluorescence ratio (Tl flux) in experiment [2] was 0.406. For the same molecule, the result in experiment [5] was inactive.

For `Fc1cc(Br)ccc1NC(=S)Nc1cccnc1`, the inhibition in experiment [1] is 33% (active). Also, in experiment [2], the fluorescence ratio (Tl flux) is 0.539. In addition, the call in experiment [3] and in experiment [4] was inactive.

Turning to `Cc1ccc(N2CCN(S(=O)(=O)c3ccc(F)cc3)CC2)c(C)c1`, the inhibition in experiment [1] is 79% (active); in experiment [3] it was 94% (active); in experiment [4] it was 69.5% (active). Moreover, the fluorescence ratio (Tl flux) in experiment [2] was 0.406.

Regarding `N#Cc1c(/N=C/N2CCCC2)oc(-c2ccccc2)c1-c1ccccc1`, the inhibition in experiment [1] was 70% (active); in experiment [3] it was 74.3% (active); in experiment [4], 79% (active). The fluorescence ratio (Tl flux) in experiment [2] was 0.445.

Turning to `S=C(NCC1CCCO1)N1CCN(c2ccc(Cl)c(Cl)c2)CC1` (stereo unspecified), the inhibition in experiment [1] was 101% (active); in experiment [3], 76% (active). The fluorescence ratio (Tl flux) in experiment [2] was 0.501. Besides, in experiment [5], the result was active. Besides, the result in experiment [4] was inactive.

On to `COc1ccc(Nc2ncnc3sc(-c4ccccc4)cc23)c(OC)c1`, for which the inhibition in experiment [1] was 82.5% (active); in experiment [3] it was 112% (active); in experiment [4], 146% (active). Besides, the fluorescence ratio (Tl flux) in experiment [2] was 0.403.

With `Cc1nc2ccccc2cc1OCc1ccc(F)cc1`, the inhibition is 126% (active) in experiment [1], 99% (active) in experiment [3] and 88.5% (active) in experiment [4]. The fluorescence ratio (Tl flux) in experiment [2] was 0.438. Further, the molecule was classed as inactive in experiment [5].

As for `Cc1ccc(S(=O)(=O)Nc2ccc3ncccc3c2)cc1`, in experiment [1], the inhibition is 76.5% (active). For the same molecule, the fluorescence ratio (Tl flux) in experiment [2] is 0.499. For the same molecule, the outcome in experiment [3] and in experiment [4] was inactive.

`Clc1cccc(-c2nc(NCC3CCCO3)c3ccccc3n2)c1` (stereo unspecified): the inhibition in experiment [1] is 116% (active); in experiment [3], 118% (active); in experiment [4], 154% (active). Moreover, in experiment [2], the fluorescence ratio (Tl flux) is 0.394. Besides, the outcome in experiment [5] was inactive.

Consider `CC1CCCN(C(C(=O)Nc2ccc(C(C)C)cc2)c2ccc3c(c2)OCO3)C1` (stereo unspecified), for which the inhibition in experiment [1] is 132% (active); in experiment [3], 99.7% (active); in experiment [4], 164% (active). In experiment [2], the fluorescence ratio (Tl flux) is 0.429. Further, the molecule was called inactive in experiment [5].

For the molecule `O=C(CNCCC1=CCCCC1)Nc1ccccc1N1CCCCCC1`, the values for the inhibition in experiment [1], in experiment [3] and in experiment [4] were 144% (active), 114% (active) and 175% (active), respectively. The fluorescence ratio (Tl flux) in experiment [2] was 0.402. Also, the call in experiment [5] was inactive.

In the case of `Cn1nccc1C(=O)NC1CCCc2c1cnn2-c1ccc(F)cc1F` (stereo unspecified), the inhibition was 90% (active) in experiment [1] and 60.3% (active) in experiment [3]. Besides, the fluorescence ratio (Tl flux) in experiment [2] is 0.47. In addition, the call in experiment [5] and in experiment [4] was inactive.

As to `Cc1cc(C)cc(NC(=O)NC2CCCCCCC2)c1`, the inhibition in experiment [1] was 146% (active); in experiment [4], 164% (active). The fluorescence ratio (Tl flux) in experiment [2] is 0.465. Also, the molecule was classed as active in experiment [5]. The molecule was classed as inactive in experiment [3].

As for `C=CCOC(=O)C1=C(C)NC(SCC(=O)OCC)=C(C#N)C1c1ccc(C)cc1` (stereo unspecified), the inhibition was 124% (active) in experiment [1], 115% (active) in experiment [3] and 160% (active) in experiment [4]. For the same molecule, the fluorescence ratio (Tl flux) in experiment [2] was 0.425. Moreover, the outcome in experiment [5] was active.
